ChEMBL document CHEMBL3813596, “Conformational Constraint of the Glycerol Moiety of Lysophosphatidylserine Affords Compounds with Receptor Subtype Selectivity” (J Med Chem, 2016)
The source made the active and inactive calls. The rule behind the calls is not given here.

Columns and labels:
[1] = biological target: Probable G-protein coupled receptor 34 (Mus musculus) (UniProt Q9R1K6); assay: (§1) Agonist activity at mouse GPR34 expressed in HEK293A cells cotransfected with chimeric Galphaq/il after 1.5 hrs by alkaline phosphatase tagged-TGFalpha shedding assay; format: cell-based; settings: HEK293-A
[2] = biological target: Probable G-protein coupled receptor 34 (Mus musculus, UniProt Q9R1K6); assay: as §1; format: cell-based, HEK293-A
[3] = biological target: Putative P2Y purinoceptor 10 (Mus musculus, UniProt Q8BFU7); assay: (§2) Agonist activity at mouse P2Y10 receptor expressed in HEK293A cells after 1.5 hrs by alkaline phosphatase tagged-TGFalpha shedding assay; format: cell-based, HEK293-A
In short: (§3)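 Transient transfection of HEK293 cells with AP-TGFα plus the mouse receptor. For GPR34, HEK293A cells also got a chimeric Gαq/i1 subunit; P2Y10 was run in HEK293A and GPR174 in HEK293FT. Cells were seeded 24 h post-transfection in 5 mM HEPES (pH 7.4) HBSS onto serial 3.2-fold compound dilutions (top final 32 μM or lower, limited by mock-cell signal). Ki16425 was present, and incubation ran 1.5 h.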

[4] = biological target: Probable G-protein coupled receptor 34 (Mus musculus) (UniProt Q9R1K6); assay: Intrinsic activity at mouse GPR34 expressed in HEK293A cells cotransfected with chimeric Galphaq/il after 1.5 hrs by alkaline phosphatase tagged-TGFalpha shedding assay relative to O-(Hydroxy(((2R,3R)-2-(((3-(2-((3-phenoxybenzyl)oxy)phenyl)-propanoyl)oxy)methyl)tetrahydro-2H-pyran-3-yl)oxy)phosphoryl)-L-serine; format: cell-based; settings: HEK293-A
In short: (§4)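 It is a dimensionless estimate of agonist activity. The GPR34 assay used HEK293A cells with chimeric Gαq/i1 and a 1.5 h incubation; the P2Y10 assay used HEK293A cells.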

[5] = biological target: Probable G-protein coupled receptor 174 (Mus musculus) (UniProt Q3U507); assay: Agonist activity at mouse GPR174 expressed in HEK293FT cells after 1.5 hrs by alkaline phosphatase tagged-TGFalpha shedding assay; format: cell-based; in short: as §3
[6] = biological target: Putative P2Y purinoceptor 10 (Mus musculus) (UniProt Q8BFU7); assay: as §2; format: cell-based; settings: HEK293-A; in short: as §3
[7] = biological target: Putative P2Y purinoceptor 10 (Mus musculus) (UniProt Q8BFU7); assay: Intrinsic activity at mouse P2Y10 receptor expressed in HEK293A cells after 1.5 hrs by alkaline phosphatase tagged-TGFalpha shedding assay relative to diF-C3-ph-o-O-C11; format: cell-based; settings: HEK293-A; in short: as §4
[8] = biological target: Putative P2Y purinoceptor 10 (Mus musculus) (UniProt Q8BFU7); assay: Agonist activity at mouse P2Y10 receptor expressed in rat McA-RH7777 cells assessed as induction of actin stress fiber formation at 100 nM after 30 mins by Alexa fluor 594-labelled phalloidin/DAPI staining based fluorescence microscopy; format: cell-based
In short: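 McA-RH7777 rat hepatoma cells stably expressing mouse P2Y10, or mock-infected, seeded on collagen I at 2.5 × 10^4 cells/well, grown 24 h in 10% FBS DMEM. Serum-starved 1 h in 0.01% BSA DMEM, stimulated 30 min. Fixed in 4% paraformaldehyde, Triton X-100 permeabilised, stained 1 h with Alexa 594-phalloidin (1.5 μg/mL) and DAPI (1 μg/mL). Scored by fluorescence imaging.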

Sequence of Probable G-protein coupled receptor 174 (Mus musculus) (Q3U507 whole entry): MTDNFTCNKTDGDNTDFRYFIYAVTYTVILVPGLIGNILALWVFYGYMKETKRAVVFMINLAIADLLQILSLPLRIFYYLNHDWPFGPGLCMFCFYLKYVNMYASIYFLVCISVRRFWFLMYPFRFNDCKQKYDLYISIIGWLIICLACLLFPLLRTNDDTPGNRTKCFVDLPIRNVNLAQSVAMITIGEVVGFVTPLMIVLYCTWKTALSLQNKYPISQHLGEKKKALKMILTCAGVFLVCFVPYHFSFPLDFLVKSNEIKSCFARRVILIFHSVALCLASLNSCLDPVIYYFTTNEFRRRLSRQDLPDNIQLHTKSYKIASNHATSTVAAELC
Sequence of Putative P2Y purinoceptor 10 (Mus musculus) (Q8BFU7 whole entry): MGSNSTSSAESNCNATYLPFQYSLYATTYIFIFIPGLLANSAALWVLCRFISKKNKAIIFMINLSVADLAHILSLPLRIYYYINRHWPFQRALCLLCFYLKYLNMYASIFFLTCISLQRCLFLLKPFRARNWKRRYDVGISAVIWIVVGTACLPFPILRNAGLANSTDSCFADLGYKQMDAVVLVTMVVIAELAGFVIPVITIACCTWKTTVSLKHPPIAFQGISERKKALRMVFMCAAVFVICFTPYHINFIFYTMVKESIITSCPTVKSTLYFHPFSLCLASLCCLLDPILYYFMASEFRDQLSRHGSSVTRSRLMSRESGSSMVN
Sequence of Putative P2Y purinoceptor 10 (Q8BFU7 whole entry): as above
Sequence of Probable G-protein coupled receptor 34 (Q9R1K6 whole entry): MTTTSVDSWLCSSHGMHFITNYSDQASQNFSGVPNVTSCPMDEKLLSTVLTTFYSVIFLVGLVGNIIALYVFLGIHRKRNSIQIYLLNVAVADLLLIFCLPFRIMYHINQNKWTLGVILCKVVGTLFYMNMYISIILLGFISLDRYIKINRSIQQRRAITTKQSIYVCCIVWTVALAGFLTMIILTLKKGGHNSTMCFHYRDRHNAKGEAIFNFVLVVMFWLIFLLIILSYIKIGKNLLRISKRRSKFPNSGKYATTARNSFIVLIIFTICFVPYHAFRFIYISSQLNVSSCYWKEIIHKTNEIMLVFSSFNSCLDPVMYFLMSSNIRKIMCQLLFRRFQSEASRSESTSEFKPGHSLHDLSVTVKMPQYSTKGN
Sequence of Probable G-protein coupled receptor 34 (Mus musculus) (Q9R1K6 whole entry): as above

Structure (SMILES)	Emax [1]	EC50 ([2]; read-out: EC50) [µM]	EC50 ([3]; hek293-a)	Intrinsic activity [4]	Activity [5]	EC50 ([2]; hek293-a)	Emax [6]	EC50 ([3]; read-out: EC50) [µM]	Intrinsic activity [7]	Activity [8]	pEC50 [1]
CCCCCCCC/C=C\CCCCCCCC(=O)OC[C@@H]1OCCC[C@@H]1OP(=O)(O)OC[C@@H](N)C(=O)O (single isomer, unassigned)	11.1%	0.21	Not Active	0.53	inactive						
N[C@@H](COP(=O)(O)OC[C@H]1OCCC[C@H]1OC(=O)CCc1cccc(OCc2cccc(Oc3ccccc3)c2)c1)C(=O)O						Not Active	inactive	> 1	inactive		
CCCCCCCCCCCOc1ccccc1CCC(=O)OC[C@H]1OCC=C[C@H]1OP(=O)(O)OC[C@H](N)C(=O)O		0.51					12.4%	0.042	0.05	Active	
N[C@@H](COP(=O)(O)O[C@@H]1C=CCO[C@@H]1COC(=O)CCc1ccccc1OCc1cccc(Oc2ccccc2)c1)C(=O)O	12.4%	0.6		0.2			inactive	> 1	inactive		
N[C@@H](COP(=O)(O)OC[C@H]1OCC=C[C@H]1OC(=O)CCc1ccccc1OCc1cccc(Oc2ccccc2)c1)C(=O)O	16.5%	0.18		0.86			inactive	> 1	inactive		
N[C@@H](COP(=O)(O)O[C@@H]1CCCO[C@@H]1COC(=O)CCc1cccc(OCc2cccc(Oc3ccccc3)c2)c1)C(=O)O	inactive	> 1		inactive			inactive	> 1	inactive		
CCCCCCCC/C=C\CCCCCCCC(=O)O[C@@H]1C=CCO[C@@H]1COP(=O)(O)OC[C@H](N)C(=O)O		0.56					inactive	> 1	inactive		
N[C@@H](COP(=O)(O)OC[C@H]1OCCC[C@@H]1OC(=O)CCc1ccccc1OCc1cccc(Oc2ccccc2)c1)C(=O)O	inactive	> 1		inactive	inactive		inactive	> 1	inactive		
CCCCCCCCCCCOc1ccccc1CCC(=O)OCc1cccc(OP(=O)(O)OC[C@H](N)C(=O)O)c1						Not Active	10.8%	0.0067	0.23	Active	
CCCCCCCCCCCOc1ccccc1CCC(=O)OCc1ccc(OP(=O)(O)OC[C@H](N)C(=O)O)cc1						Not Active	inactive	> 1	inactive	inactive	
CCCCCCCC/C=C\CCCCCCCC(=O)OC[C@@H]1OCCC[C@H]1OP(=O)(O)OC[C@@H](N)C(=O)O (single isomer, unassigned)	8.7%	0.1		1.03	inactive			0.45			
CCCCCCCC/C=C\CCCCCCCC(=O)O[C@H]1CCCO[C@@H]1COP(=O)(O)OC[C@H](N)C(=O)O			Not Active		inactive	Not Active					
N[C@@H](COP(=O)(O)OC[C@H]1OCC=C[C@@H]1OC(=O)CCc1ccccc1OCc1cccc(Oc2ccccc2)c1)C(=O)O	inactive	> 1		inactive			inactive	> 1	inactive		
CCCCCCCC/C=C\CCCCCCCC(=O)OC[C@@H]1OCC=C[C@@H]1OP(=O)(O)OC[C@@H](N)C(=O)O (single isomer, unassigned)	inactive	> 1		inactive			inactive	> 1	inactive		
CCCCCCCCCCCOc1ccccc1CCC(=O)OC[C@H]1OCCC[C@H]1OP(=O)(O)OC[C@H](N)C(=O)O	5.2%	0.11		0.41	inactive		10.6%	0.47	0.0038		
CCCCCCCC/C=C\CCCCCCCC(=O)O[C@H]1C=CCO[C@@H]1COP(=O)(O)OC[C@H](N)C(=O)O						Not Active	inactive	> 1	inactive		
CCCCCCCCCCCOc1ccccc1CCC(=O)O[C@H]1CCCO[C@@H]1COP(=O)(O)OCC(N)C(=O)O (single isomer, unassigned)	< 3%			inactive	inactive	Not Active	7.2%	0.29	0.0098		inactive
CCCCCCCCCCCOc1ccccc1CCC(=O)OCc1ccccc1OP(=O)(O)OC[C@H](N)C(=O)O	5.9%	0.7		0.2			5.8%	0.045	0.02	Active	
CCCCCCCCCCCOc1ccccc1CCC(=O)OC[C@H]1OCCC[C@@H]1OP(=O)(O)OC[C@H](N)C(=O)O	5.3%	0.64		0.082	inactive		7.5%	0.61	0.002		
CCCCCCCCCCCOc1ccccc1CCC(=O)O[C@H]1C=CCO[C@@H]1COP(=O)(O)OCC(N)C(=O)O (single isomer, unassigned)	inactive			inactive		Not Active	inactive	> 1	inactive		inactive
CCCCCCCC/C=C\CCCCCCCC(=O)OC[C@@H](O)COP(=O)(O)OC[C@H](N)C(=O)O	9.5%			0.33			12.5%	0.025	0.073	Active	
N[C@@H](COP(=O)(O)OC[C@H]1OCCC[C@H]1OC(=O)CCc1ccc(OCc2cccc(Oc3ccccc3)c2)cc1)C(=O)O	inactive	> 1		inactive			inactive	> 1	inactive		
N[C@@H](COP(=O)(O)O[C@H]1C=CCO[C@@H]1COC(=O)CCc1ccccc1OCc1cccc(Oc2ccccc2)c1)C(=O)O	11.7%	0.46		0.25			11.5%	0.33	0.0053		
N[C@@H](COP(=O)(O)O[C@H]1CCCO[C@@H]1COC(=O)CCc1ccccc1OCc1cccc(Oc2ccccc2)c1)C(=O)O	9.8%	0.34		0.24	inactive		inactive	> 1	inactive		
CCCCCCCCCCCOc1ccccc1CCC(=O)O[C@@H]1CCCO[C@@H]1COP(=O)(O)OCC(N)C(=O)O (single isomer, unassigned)	inactive	> 1		inactive	inactive		inactive	> 1	inactive		
N[C@@H](COP(=O)(O)O[C@@H]1CCCO[C@@H]1COC(=O)CCc1ccc(OCc2cccc(Oc3ccccc3)c2)cc1)C(=O)O						Not Active	inactive	> 1	inactive		
CCCCCCCC/C=C\CCCCCCCC(=O)OC[C@@H]1OCC=C[C@H]1OP(=O)(O)OC[C@@H](N)C(=O)O (single isomer, unassigned)	inactive	> 1		inactive			11.5%	0.45	0.004		
CCCCCCCCCCCOc1ccccc1CCC(=O)O[C@@H]1C=CCO[C@@H]1COP(=O)(O)OCC(N)C(=O)O (single isomer, unassigned)	inactive	> 1		inactive			inactive	> 1	inactive		
CCCCCCCC/C=C\CCCCCCCC(=O)O[C@@H]1CCCO[C@@H]1COP(=O)(O)OC[C@H](N)C(=O)O		> 1			inactive			> 1			
CCCCCCCCCCCOc1ccccc1CCC(=O)OC[C@H]1OCC=C[C@@H]1OP(=O)(O)OC[C@H](N)C(=O)O						Not Active	7.6%	0.017	0.071	Active	
